Results taken from ChEMBL document CHEMBL1154853, “New 1,3-oxazolo[4,5-c]quinoline derivatives: synthesis and evaluation of antibacterial and antituberculosis properties” (2010).
In brackets after ≈: the same amount, converted by molar mass. Several values for one entry are separate records, joined by “and”; a condition that tells them apart may be missing. Equal entries are not always repeated.

How the values were obtained:
Assay type in all cases: functional
Pseudomonas aeruginosa [1] = test: Antimicrobial activity against Pseudomonas aeruginosa ATTC 27853 at MIC after 3 to 4 days by disc diffusion method
[2] = system: Mycobacterium tuberculosis; test: Antitubercular activity against Mycobacterium tuberculosis H37Rv after 24 hrs by broth microdilution method
Summary of the method: (§1)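 M. tuberculosis H37Rv grown in Middlebrook 7H9 with 10% OADC, diluted to McFarland 1, 50 µl added to 150 µl fresh medium. Compounds from 2 mg/mL DMF stocks tested at 1, 10 and 100 µg/mL; DMF-only controls. 7 days at 37 °C, then 0.01% resazurin added with 24 h further incubation. MIC = lowest concentration preventing blue-to-pink change.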

[3] = system: Mycobacterium tuberculosis; test: Antitubercular activity against Mycobacterium tuberculosis H37Rv at MIC after 24 hrs by broth microdilution method; summary of the method: as §1
Klebsiella pneumoniae [4] = test: Antimicrobial activity against Klebsiella pneumoniae after 16 to 18 hrs by serial dilution method
Summary of the method: (§2)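 Tube broth dilution: serial drug dilutions in Mueller Hinton broth, pH adjusted to 5.0 with phosphate buffer. A standardized bacterial suspension was inoculated and incubated 16-18 h at 37 °C. MIC was read as the lowest drug concentration with no visible growth. Ciprofloxacin served as the reference.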

Pseudomonas aeruginosa [5] = test: Antimicrobial activity against Pseudomonas aeruginosa ATTC 27853 after 16 to 18 hrs by serial dilution method; summary of the method: as §2
Staphylococcus aureus [6] = test: Antimicrobial activity against Staphylococcus aureus […] after 16 to 18 hrs by serial dilution method; summary of the method: as §2
Escherichia coli [7] = test: Antimicrobial activity against Escherichia coli […] after 16 to 18 hrs by serial dilution method; summary of the method: as §2
Escherichia coli [8] = test: Antimicrobial activity against Escherichia coli […] at MIC after 3 to 4 days by disc diffusion method
Staphylococcus aureus [9] = test: Antimicrobial activity against Staphylococcus aureus […] at MIC after 3 to 4 days by disc diffusion method
Klebsiella pneumoniae [10] = test: Antimicrobial activity against Klebsiella pneumoniae at MIC after 3 to 4 days by disc diffusion method

| Structure (SMILES) | diameter of the inhibition zone (DIZ) (Pseudomonas aeruginosa [1]) | MIC [2] [µg/mL] | inhibition (INH) [3] [%] | MIC (Klebsiella pneumoniae [4]) [µg/mL] | MIC (Pseudomonas aeruginosa [5]) [µg/mL] | MIC (Staphylococcus aureus [6]) [µg/mL] | MIC (Escherichia coli [7]) [µg/mL] | diameter of the inhibition zone (DIZ) (Escherichia coli [8]) | diameter of the inhibition zone (DIZ) (Staphylococcus aureus [9]) | diameter of the inhibition zone (DIZ) (Klebsiella pneumoniae [10]) |
| --- | --- | --- | --- | --- | --- | --- | --- | --- | --- | --- |
| O=C(Nc1ccc(F)cc1)Nc1c(-c2ccc(F)cc2)nc2ccccc2c1O | 17 mm | 10 (≈ 25.6 µM) | 95 | 6.25 (≈ 16 µM) | 6.25 (≈ 16 µM) | 6.25 (≈ 16 µM) | 6.25 (≈ 16 µM) | 24 mm | 18 mm | 16 mm |
| Fc1cccc(-c2nc3ccccc3c3oc(NCc4ccccc4)nc23)c1 | 19 mm | 1 (≈ 2.71 µM) | 99 | 6.25 (≈ 16.9 µM) | 6.25 (≈ 16.9 µM) | 6.25 (≈ 16.9 µM) | 6.25 (≈ 16.9 µM) | 23 mm | 22 mm | 18 mm |
| O=C(NCc1ccccc1)Nc1c(-c2ccc(F)cc2)nc2ccccc2c1O | <10 mm | 10 (≈ 25.8 µM) | 95 | 50 (≈ 129 µM) | 50 (≈ 129 µM) | 6.25 (≈ 16.1 µM) | 50 (≈ 129 µM) | <10 mm | 16 mm | <10 mm |
| CCCCCNC(=O)Nc1c(-c2ccc(F)cc2)nc2ccccc2c1O | <10 mm | > 100 | 0 | 50 (≈ 136 µM) | 50 (≈ 136 µM) | 50 (≈ 136 µM) | 6.25 (≈ 17 µM) | 20 mm | <10 mm | <10 mm |
| O=C(Nc1cccc(Cl)c1)Nc1c(-c2ccc(F)cc2)nc2ccccc2c1O | 20 mm | 10 (≈ 24.5 µM) | 95 | 6.25 (≈ 15.3 µM) | 6.25 (≈ 15.3 µM) | 6.25 (≈ 15.3 µM) | 6.25 (≈ 15.3 µM) | 22 mm | 18 mm | 20 mm |
| CCCCCNc1nc2c(-c3cccc(F)c3)nc3ccccc3c2o1 | 14 mm | 10 (≈ 28.6 µM) | 95 | 12.5 (≈ 35.8 µM) | 12.5 (≈ 35.8 µM) | 12.5 (≈ 35.8 µM) | 6.25 (≈ 17.9 µM) | 24 mm | 11 mm | 12 mm |
| Fc1ccc(Nc2nc3c(-c4cccc(F)c4)nc4ccccc4c3o2)cc1 | 25 mm | 1 (≈ 2.68 µM) | 99 | 6.25 (≈ 16.7 µM) | 6.25 (≈ 16.7 µM) | 6.25 (≈ 16.7 µM) | 6.25 (≈ 16.7 µM) | 25 mm | 22 mm | 19 mm |
| COc1ccccc1NC(=O)Nc1c(-c2ccc(F)cc2)nc2ccccc2c1O | 16 mm | 1 (≈ 2.48 µM) | 99 | 6.25 (≈ 15.5 µM) | 6.25 (≈ 15.5 µM) | 6.25 (≈ 15.5 µM) | 6.25 (≈ 15.5 µM) | 21 mm | 17 mm | 19 mm |
| O=C(Nc1ccc(F)cc1)Nc1c(-c2cccc(F)c2)nc2ccccc2c1O | 19 mm | 10 (≈ 25.6 µM) | 95 | 6.25 (≈ 16 µM) | 6.25 (≈ 16 µM) | 6.25 (≈ 16 µM) | 6.25 (≈ 16 µM) | 21 mm | 20 mm | 16 mm |
| O=C(NCCc1ccccc1)Nc1c(-c2cccc(F)c2)nc2ccccc2c1O | <10 mm | > 100 | 0 | 50 (≈ 125 µM) | 50 (≈ 125 µM) | 50 (≈ 125 µM) | 50 (≈ 125 µM) | <10 mm | <10 mm | <10 mm |
| Cc1cc(C)cc(NC(=O)Nc2c(-c3ccc(F)cc3)nc3ccccc3c2O)c1 | <10 mm | > 100 | 0 | 50 (≈ 125 µM) | 50 (≈ 125 µM) | 50 (≈ 125 µM) | 50 (≈ 125 µM) | <10 mm | <10 mm | <10 mm |
| O=C(NCc1ccccc1)Nc1c(-c2cccc(F)c2)nc2ccccc2c1O | 20 mm | 10 (≈ 25.8 µM) | 95 | 6.25 (≈ 16.1 µM) | 6.25 (≈ 16.1 µM) | 6.25 (≈ 16.1 µM) | 6.25 (≈ 16.1 µM) | 21 mm | 18 mm | 18 mm |
| O=C(Nc1ccccc1)Nc1c(-c2cccc(F)c2)nc2ccccc2c1O | 18 mm | 10 (≈ 26.8 µM) | 95 | 6.25 (≈ 16.7 µM) | 6.25 (≈ 16.7 µM) | 6.25 (≈ 16.7 µM) | 6.25 (≈ 16.7 µM) | 20 mm | 17 mm | 20 mm |
| N#Cc1cccc(NC(=O)Nc2c(-c3cccc(F)c3)nc3ccccc3c2O)c1 | 19 mm | > 100 | 0 | 6.25 (≈ 15.7 µM) | 6.25 (≈ 15.7 µM) | 6.25 (≈ 15.7 µM) | 6.25 (≈ 15.7 µM) | 23 mm | 19 mm | 18 mm |
| CCCCCNC(=O)Nc1c(-c2cccc(F)c2)nc2ccccc2c1O | 11 mm | > 100 | 0 | 12.5 (≈ 34 µM) | 12.5 (≈ 34 µM) | 12.5 (≈ 34 µM) | 6.25 (≈ 17 µM) | 22 mm | 12 mm | 12 mm |
| COc1ccccc1NC(=O)Nc1c(-c2cccc(F)c2)nc2ccccc2c1O | 18 mm | 1 (≈ 2.48 µM) | 99 | 6.25 (≈ 15.5 µM) | 6.25 (≈ 15.5 µM) | 6.25 (≈ 15.5 µM) | 6.25 (≈ 15.5 µM) | 22 mm | 19 mm | 19 mm |
| CSc1ccc(NC(=O)Nc2c(-c3cccc(F)c3)nc3ccccc3c2O)cc1 | <10 mm | > 100 | 0 | 50 (≈ 119 µM) | 50 (≈ 119 µM) | 50 (≈ 119 µM) | 6.25 (≈ 14.9 µM) | 22 mm | <10 mm | <10 mm |
| COc1ccccc1Nc1nc2c(-c3cccc(F)c3)nc3ccccc3c2o1 | 21 mm | 1 (≈ 2.59 µM) | 99 | 6.25 (≈ 16.2 µM) | 6.25 (≈ 16.2 µM) | 6.25 (≈ 16.2 µM) | 6.25 (≈ 16.2 µM) | 24 mm | 21 mm | 21 mm |
| CSc1ccc(Nc2nc3c(-c4cccc(F)c4)nc4ccccc4c3o2)cc1 | 20 mm | 10 (≈ 24.9 µM) | 95 | 6.25 (≈ 15.6 µM) | 6.25 (≈ 15.6 µM) | 6.25 (≈ 15.6 µM) | 6.25 (≈ 15.6 µM) | 23 mm | 20 mm | 22 mm |
| Fc1cccc(-c2nc3ccccc3c3oc(Nc4ccccc4)nc23)c1 | 22 mm | 10 (≈ 28.1 µM) | 95 | 6.25 (≈ 17.6 µM) | 6.25 (≈ 17.6 µM) | 6.25 (≈ 17.6 µM) | 6.25 (≈ 17.6 µM) | 26 mm | 20 mm | 20 mm |
| N#Cc1cccc(Nc2nc3c(-c4cccc(F)c4)nc4ccccc4c3o2)c1 | 14 mm | > 100 | 0 | 12.5 (≈ 32.9 µM) | 12.5 (≈ 32.9 µM) | 12.5 (≈ 32.9 µM) | 12.5 (≈ 32.9 µM) | 16 mm | 11 mm | 12 mm |
| O=C(O)c1cn(C2CC2)c2cc(N3CCNCC3)c(F)cc2c1=O [CIPROFLOXACIN] | 31 mm and 25 mm | – | – | 6.25 (≈ 18.9 µM) | – | – | – | 28 mm and 29 mm | 26 mm and 24 mm | 25 mm and 22 mm |
| NNC(=O)c1ccncc1 [ISONIAZID] | – | 1.5 (≈ 10.9 µM) | 95 | – | – | – | – | – | – | – |
| CO[C@H]1/C=C/O[C@@]2(C)Oc3c(C)c(O)c4c(O)c(c(/C=N/N5CCN(C)CC5)c(O)c4c3C2=O)NC(=O)/C(C)=C\C=C\[C@H](C)[C@H](O)[C@@H](C)[C@@H](O)[C@@H](C)[C@H](OC(C)=O)[C@@H]1C [RIFAMPIN] | – | 0.5 (≈ 0.608 µM) | 99 | – | – | – | – | – | – | – |
